Measured values pooled from the literature.
Lines come from different studies, so protocols differ.
Target: Mitogen-activated protein kinase 7 (MAPK7, Homo sapiens, UniProt Q13164)

`N[C@@H]1CCN(c2nccc(-c3cnn4ncccc34)n2)C1` gave a remaining binding of 100% (binding; 1 µM).
With `CCN1CCN(Cc2ccc(C(=O)Nc3ccc(C)c(Oc4ccc5c(c4)CC(=O)N5)c3)cc2C(F)(F)F)CC1` the remaining binding was 100% (binding, competition with immobilised ligand; 1 µM).
For `CN(C)c1ncc(F)c(-c2cnn3ncccc23)n1`, the remaining binding was 99% (binding; 1 µM).
`COc1cnc(Nc2cccc(S(N)(=O)=O)c2)nc1N1CCN(c2ccccc2)CC1` has a remaining binding of 100% (binding, competition with immobilised ligand; 1 µM).
`CNC(=O)Nc1ccc2c(c1)[C@@]1(CC2)OC(=O)N(CC(=O)N(Cc2ccc(F)cc2)[C@@H](C)C(F)(F)F)C1=O` has a remaining binding of 85% (cell-free assay, competition with immobilised ligand; 1 µM).
For `O=C(NCCCN1CCOCC1)c1ccc(Nc2nccc(-c3cc4ccccc4s3)n2)cc1`, the remaining binding was 87% (binding, competition with immobilised ligand; 1 µM).
`CS(=O)(=O)N1CCCC(NC(=O)[C@H](CCC2CCCCC2)NC(=O)c2ccc(CNC(=O)c3cnc4ccccn34)cc2)C1` (some centres unmarked) has a remaining binding of 94% (cell-free assay, competition with immobilised ligand; 0.1 µM).
With `COc1cnc(Nc2cccc(S(N)(=O)=O)c2)nc1N1CCN(c2ccccc2)C(=O)C1` the remaining binding was 100% (binding, competition with immobilised ligand; 1 µM).
With `Cc1cnn2ncc(-c3ccnc(N(C)C)n3)c2c1` the remaining binding was 96% (binding; 1 µM).
`CN([C@@H]1CCc2c(CC(=O)O)c3ccccc3n2C1)S(=O)(=O)c1ccc(F)cc1` gave a remaining binding of 100% (cell-free assay, competition with immobilised ligand; 1 µM).
`F[C@@H]1CCN(c2nccc(-c3cnn4ncccc34)n2)C1` has a remaining binding of 100% (binding; 1 µM).
With `COc1ncc2cc3ccccc3nc2c1C#N` the remaining binding was 100% (cell-free assay, competition with immobilised ligand; 5 µM).
`Cc1cnc(Nc2ccc(C(=O)N3CCC(N4CCCC4)CC3)cc2)nc1-c1cc2ccccc2s1` has a remaining binding of 21% (binding, competition with immobilised ligand; 1 µM).
For `C=CC(=O)N1CCC(C(=O)NCC(=O)N2CCN(c3nc(-c4cnc(N)nc4C(F)F)nc(N4CCOCC4)n3)CC2)CC1`, the remaining binding was 100% (binding, competition with immobilised ligand; 1 µM).
With `COc1ccnn2ncc(-c3ccnc(N(C)C)n3)c12` the remaining binding was 100% (binding; 1 µM).
With `CN(C)C(=O)Cn1cc(-c2nc([C@@](C)(c3ccc(-c4cnc(N)nc4)cc3)C3CC3)no2)cn1` the remaining binding was 90% (cell-free assay, competition with immobilised ligand; 1 µM).
`C[C@H]1CCN(c2nccc(-c3cnn4ncccc34)n2)C1` gave a remaining binding of 93% (binding; 1 µM).
For `CN(c1ccnc(CNc2nc(Nc3ccc4c(c3)CC(=O)N4)ncc2C(F)(F)F)n1)S(C)(=O)=O`, the remaining binding was 78% (cell-free assay, competition with immobilised ligand; 1 µM).
`O=C(c1ccc(Nc2nccc(-c3cc4ccccc4s3)n2)cc1)N1CCC(N2CCCC2)CC1` has a remaining binding of 100% (binding, competition with immobilised ligand; 1 µM).
With `C[C@@]1(Cc2ccc(C#N)cc2)C(=O)N(c2cc(Cl)cc(Cl)c2)c2ncc(C(=O)NC3(c4nc(C5CCC5)no4)CC3)n21` the remaining binding was 100% (cell-free assay, competition with immobilised ligand; 1 µM).
The remaining binding of `O=C(Nc1c[nH]nc1C(=O)NC1CCNCC1)c1cc(F)cc(F)c1` is reported as 83% (binding, competition with immobilised ligand; 1 µM).
The remaining binding of `CC1CCCN1c1nccc(-c2cnn3ncccc23)n1` (centres unmarked) is reported as 100% (binding; 1 µM).
With `CN([C@@H]1CCc2c(CC(=O)O)c3cc(S(C)(=O)=O)ccc3n2C1)S(=O)(=O)c1ccc(F)cc1` the remaining binding was 96% (cell-free assay, competition with immobilised ligand; 1 µM).
